Assay outcomes deposited in PubChem BioAssay by several laboratories.
An excerpt weighted towards active compounds, which were near 9.2% of everything screened.
L major viab: inhibitors of Leishmania major promastigote growth | Leishmania major promastigotes, resazurin fluorescence viability | inhibition, % at 10 µM | 9% of 200,000 active; in the data active = inhibition above about 50%;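 also: promastigotes grown with compound for 44 hours at 28 °C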
Dynein cargo inh: blocks dynein driven cargo transport along microtubules; z-score, hits read low; 0.47% of 220,000 active; AID 1381; 3617.4 mouse cells, GR-EGFP nuclear translocation imaging; test concentration mostly 20 µM; stimulated with dexamethasone, 1 µM; active compounds read low;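 active = plate z-score of nuclear minus cytoplasmic receptor signal below a set negative limit, without overly bright fluorescence or cell loss, cut at about -3.5 in these data, passing the limit was not always enough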;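 also: z-score of nuclear minus cytoplasmic ring GR-EGFP intensity difference per well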
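Also added – dexamethasone, 1.0 µM final · Buffer or medium – tet-free, stripped-serum medium · Schedule – induction 48 h, compound 1 h, agonist 30 min · Detection – formaldehyde fixation, Hoechst nuclear stain, 10x automated fluorescence imaging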
Autophagy mod: autophagy modulation, high-content screen; MEF GFP-LC3 puncta imaging; test concentration mostly 10 µM; calls only at 10 µM (by protocol); 0.98% of 190,000 active;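 active = percentage of spot-positive cells more than 3 SD above its plate mean, without a fluorescence outlier flag or 80% toxicity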
HCT116 bCat-KO: beta-catenin-lacking colon tumor cell growth suppression; 1.5% of 140,000 active; HCT116 beta-catenin knockout viability, CellTiter-Glo, 60 h; active compounds read low; viability, % at 10 µM; AID 818;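 active = viability at or under a set limit, the compound median less 4 SD, cut at about 6% in these data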
HCT116 PTEN-null: PTEN-deleted cell growth suppression. viability, % at 10 µM. HCT116 PTEN-null viability, CellTiter-Glo, 60 h; active compounds read low. AID 827. 1.2% of 140,000 active;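 active = viability at or below a set limit, 4 SD under the median of all tested compounds, cut at about 3.7% in these data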;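 also: PTEN knockout HCT116 line with beta catenin targeted HCT116 as companion control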
Of the large screens only hits and unclear results are named; the others gave an inactive call.

O=c1[nH]c(Nc2ccc(F)cc2)cc2ccccc12	none
COc1ccccc1N1CCN(C(=O)CSc2ncccc2-c2nc3ccccc3[nH]2)CC1	L major viab 50
NS(=O)(=O)c1ccc(N/N=C/c2cn(-c3ccccc3)nc2-c2ccccc2)c([N+](=O)[O-])c1	none (no result: HCT116 bCat-KO, HCT116 PTEN-null)
CC(C(=O)Nc1ccc2c(c1)OCCO2)N(C)Cc1c(F)cccc1Cl (stereo not given)	Autophagy mod active (no result: HCT116 bCat-KO, HCT116 PTEN-null)
Cc1ccc(C(=O)NCCc2nnc(SCC(=O)Nc3nc(-c4ccccc4)cs3)n2C)cc1	HCT116 bCat-KO 1.0, HCT116 PTEN-null 0.8
CCCCOc1ccc(NC(=O)C(=O)NCCCn2ccnc2)cc1	none
CC(C)Cc1cc(CN2CCCC(CO)(Cc3cccc(Cl)c3)C2)[nH]n1 (stereo not given)	L major viab 68 (no result: HCT116 bCat-KO, HCT116 PTEN-null)
COc1ccccc1NC(=O)CSc1nnc(-c2ccc(NC(C)=O)cc2)n1C	Autophagy mod active
COc1ccc(NC(=O)CSc2nncc3ccccc23)cc1	none (no result: HCT116 bCat-KO, HCT116 PTEN-null)
CC1CCN(CCOCCOc2ccc(Cl)cc2Br)CC1	L major viab 101
Cc1sc(NC(=S)NC(=O)c2ccco2)c(C#N)c1C	none (no result: HCT116 bCat-KO, HCT116 PTEN-null)
COc1ccc(NC(=S)NCCc2c[nH]c3ccccc23)c(OC)c1	none
O=C1C2=C(Nc3ccccc3SC2c2ccco2)c2ccccc21 (stereo not given)	L major viab 99.3
O=C(O)CNC(=S)N(Cc1ccccc1)Cc1cccnc1	Autophagy mod active (no result: HCT116 bCat-KO, HCT116 PTEN-null)
Cc1cccc(NC(=O)CSc2nnc(CNC(=O)c3ccc(S(=O)(=O)N(C)C)cc3)n2-c2cccc(C)c2)c1	L major viab 72
CCN(CC)C(=O)Cn1cnc2sc(C(=O)N3CCN(c4ccc(F)cc4)CC3)c(C)c2c1=O	none (no result: HCT116 bCat-KO, HCT116 PTEN-null)
CN(C)CCNc1ncnc2c1cnn2-c1ccc(Cl)cc1	L major viab 98
CC(C)n1cnnc1SCC(=O)Nc1ccc(Br)cc1F	none (no result: HCT116 bCat-KO, HCT116 PTEN-null)
O=C(CCS(=O)(=O)c1ccc(Br)cc1)N1CCN(c2ccccc2)CC1	Autophagy mod active
CCOC(=O)c1cnc2ccc(C(=O)OC)cc2c1NCCN1CCOCC1	none
COc1ccc(CC(=O)Nc2nnc(C(C)C)s2)cc1	none (no result: HCT116 bCat-KO, HCT116 PTEN-null)
Cc1cccc(NC(=O)c2ccc([N+](=O)[O-])s2)c1C	L major viab 100, HCT116 bCat-KO 2.9, HCT116 PTEN-null 2.2
COCCNC(=O)/C(C#N)=C/c1cccc(/C=C(\C#N)C(=O)NCCOC)c1	L major viab 99
COC(=O)c1ccc(C(=O)OC)c(NC(=S)N2CCN(C(=O)C3CCCO3)CC2)c1 (stereo not given)	none (no result: L major viab, Autophagy mod, HCT116 bCat-KO, HCT116 PTEN-null)
CCOc1ccccc1OCCNC1CCCC1	none
COc1ccc(N(C(=O)Cc2cccs2)C(C(=O)NC2CCCCC2)c2cccn2C)cc1OC (stereo not given)	none
CCOc1ccccc1N1CC(O)=C(c2nc3ccccc3s2)C1=N	Autophagy mod active
CC(NC(=O)c1cnccn1)c1ccc(S(N)(=O)=O)cc1 (stereo not given)	none (no result: L major viab, Autophagy mod, HCT116 bCat-KO, HCT116 PTEN-null)
COc1cc(C(=O)O)ccc1OCC(=O)N1CCOCC1	none
CC1CCN(CCCOc2ccc(Cl)cc2Br)CC1	L major viab 87 (no result: HCT116 bCat-KO, HCT116 PTEN-null)
Cc1sc2nc(-c3cccnc3)nc(Cl)c2c1-c1ccccc1	L major viab 61.0
CN1CCCN(C(c2ccccc2)c2ccc(Cl)cc2)CC1 (stereo not given)	L major viab 99
COc1ccc(S(=O)(=O)N2CCCC(C(F)(F)F)C2)cc1 (stereo not given)	none (no result: HCT116 bCat-KO, HCT116 PTEN-null)
C/C(Cl)=C\C[N+](C)(C)CC(=O)OCCc1ccccc1	none (no result: L major viab, Autophagy mod, HCT116 bCat-KO, HCT116 PTEN-null)
COc1ccc(C(=O)CSc2nnc(CN3CCCCC3)n2-c2ccc(F)cc2)cc1OC	L major viab 90
Cc1ccc(C)c(N2CCN(c3nnnn3-c3ccccc3)CC2)c1	L major viab 63
C(=N\Nc1nc(-c2ccccc2)cs1)/c1cccnc1	L major viab 91
O=C1CC(SC(=Nc2ccccc2)Nc2ccccc2)C(=O)N1c1cccc(Cl)c1 (stereo not given)	L major viab 61
OCCN1CCN(CCCN2c3ccccc3Sc3ccc(C(F)(F)F)cc32)CC1	L major viab 87, HCT116 bCat-KO 1.7, HCT116 PTEN-null 1.5
O=C(O)C1C2C=CC(C2)C1C(=O)NCc1ccc(Cl)c(Cl)c1 (stereo not given)	L major viab 52.9
Cc1cc(C)nc(NC(=S)Nc2cccc(Cl)c2Cl)c1	none (no result: HCT116 bCat-KO, HCT116 PTEN-null)
